Laboratory results published in ChEMBL document CHEMBL1156809, “Synthesis and anticonvulsant activities of (R)-N-(4'-substituted)benzyl 2-acetamido-3-methoxypropionamides” (J Med Chem, 2010).
The source made the active and inactive calls. No cut-off for these calls is given here.

Assays:
Mus musculus [1] = assay: Anticonvulsant activity in ip dosed albino CF1 mouse seizure model assessed as protection against hind limb extension by MES test; type: functional; conditions: albino CF1, Hindlimb
Outline: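 Maximal electroshock seizure test run by the NINDS ASP (Stables and Kupferberg procedures). Compounds were given intraperitoneally to mice, and the ED50 for seizure protection is reported in mg/kg.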

[2] = Neurological toxicity in ip dosed albino CF1 mouse assessed as neurological impairment by rotarod test; type: organism-based; conditions: in vivo
Outline: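 Neurological impairment was measured with the rotorod test in mice dosed intraperitoneally. The median dose (TD50, mg/kg) was determined only for compounds with significant MES activity.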

Rattus norvegicus [3] = assay: Anticonvulsant activity in po dosed albino Sprague-Dawley rat seizure model assessed as protection against hind limb extension by MES test; type: functional; conditions: Hindlimb
Outline: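 MES seizure protection was tested in Sprague Dawley rats dosed orally, through the NINDS ASP. The ED50 is expressed in mg/kg.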

[4] = Behavioral toxicity in po dosed albino Sprague-Dawley rat; type: organism-based; conditions: in vivo
Outline: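 Behavioral toxicity was recorded as observed effects in rats after oral administration, within the NINDS ASP screen.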

Mus musculus [5] = assay: Anticonvulsant activity against subcutaneous metrazole-induced seizures in albino CF1 mouse at 300 mg/kg, ip after 0.5 hrs; type: functional, organism-based; parameters: dose 300 mg/kg
Outline: (§1)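 Subcutaneous Metrazol seizure test under the NINDS ASP, using ip dosing to mice, typically at 300 mg/kg. Protection was assessed at 0.5 and 4 h.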

Rattus norvegicus [6] = assay: Anticonvulsant activity against subcutaneous metrazole-induced seizures in albino Sprague-Dawley rat at 300 mg/kg, ip after 0.5 hrs; type: functional, organism-based; parameters: dose 300 mg/kg
Mus musculus [7] = assay: Anticonvulsant activity against subcutaneous metrazole-induced seizures in albino CF1 mouse at 300 mg/kg, ip after 4 hrs; type: functional, organism-based; parameters: dose 300 mg/kg; outline: as §1
Rattus norvegicus [8] = assay: Anticonvulsant activity against subcutaneous metrazole-induced seizures in albino Sprague-Dawley rat at 300 mg/kg, ip after 4 hrs; type: functional, organism-based; parameters: dose 300 mg/kg
Mus musculus [9] = assay: Protective index, ratio of TD50 for ip dosed albino CF1 mouse to ED50 for ip dosed albino CF1 mouse; type: functional
Outline: (§2)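 Protective index was calculated as TD50/ED50 for the same species and route: mouse ip (rotorod TD50, MES ED50) and rat po.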

Rattus norvegicus [10] = assay: Protective index, ratio of TD50 for po dosed albino Sprague-Dawley rat to ED50 for po dosed albino Sprague-Dawley rat; type: functional; outline: as §2
Rattus norvegicus [11] = assay: Anticonvulsant activity against in ip dosed albino Sprague-Dawley rat hippocampal kindled seizure model assessed as after-discharge duration after 0.5 hrs; type: functional, Hippocampus
Outline: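 Rats were given compounds intraperitoneally in the rapid hippocampal kindling model under the NINDS ASP. Racine seizure score and after-discharge duration (sec) were recorded before and after dosing. Where determined, ED50 (mg/kg) is given with an interval.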

Structure (SMILES) | ED50 (Mus musculus [1]) | TD50 [2] | ED50 (Rattus norvegicus [3]) | TD50 [4] | Activity (Mus musculus [5]) | Activity (Rattus norvegicus [6]) | Activity (Mus musculus [7]) | Activity (Rattus norvegicus [8]) | PI (Mus musculus [9]) | PI (Rattus norvegicus [10]) | Time (Rattus norvegicus [11])
COC[C@H](NC(C)=O)C(=O)NCc1ccc(I)cc1 | 100 mg/kg | > 300 mg/kg | > 30 mg/kg | > 30 mg/kg | inactive | inactive | inactive | inactive |  |  | 
COC[C@@H](NC(C)=O)C(=O)NCc1ccc(C(C)C)cc1 | 10 mg/kg | 100 mg/kg | > 30 mg/kg | > 30 mg/kg | inactive | inactive | inactive | inactive |  |  | 
COCCCc1ccc(CNC(=O)[C@@H](COC)NC(C)=O)cc1 | 20 mg/kg | 62 mg/kg |  | > 500 mg/kg | inactive | inactive | inactive | inactive | 3.1 | >32 | 21 s
COC[C@@H](NC(C)=O)C(=O)NCc1ccc(OC(F)(F)F)cc1 | 3.6 mg/kg | 13 mg/kg | 1.7 mg/kg | 63 mg/kg | inactive | inactive | inactive | inactive | 3.6 | 37 | 
O=C1NC(=O)C(c2ccccc2)(c2ccccc2)N1 [PHENYTOIN] |  |  |  |  | inactive | inactive | inactive | inactive |  |  | 51 s
COC[C@H](NC(C)=O)C(=O)NCc1ccc(C#N)cc1 | 100 mg/kg | > 300 mg/kg | > 30 mg/kg | > 30 mg/kg | inactive | inactive | inactive | inactive |  |  | 
CCc1ccc(CNC(=O)[C@@H](COC)NC(C)=O)cc1 | 10 mg/kg | 30 mg/kg | 18 mg/kg | > 250 mg/kg | inactive | inactive | inactive | inactive |  | >14 | 
C#Cc1ccc(CNC(=O)[C@@H](COC)NC(C)=O)cc1 | 3 mg/kg |  | 3.4 mg/kg | > 250 mg/kg | inactive | inactive | inactive | inactive |  | >74 | 
COC[C@@H](NC(C)=O)C(=O)NCc1ccc(C(F)(F)F)cc1 | 10 mg/kg | 100 mg/kg | 4.9 mg/kg | > 280 mg/kg | inactive | inactive | inactive | inactive |  | >57 | 
COC[C@@H](NC(C)=O)C(=O)NCc1ccc(-c2ccccc2)cc1 | 8 mg/kg | 11 mg/kg | 2 mg/kg | 49 mg/kg | inactive | inactive | inactive | inactive |  | >25 | 
COC[C@@H](NC(C)=O)C(=O)NCc1ccc(C(C)(C)C)cc1 | 100 mg/kg | 100 mg/kg | > 30 mg/kg | > 30 mg/kg | inactive | inactive | inactive | inactive |  |  | 
CCc1ccc(CNC(=O)[C@H](COC)NC(C)=O)cc1 | 100 mg/kg | 100 mg/kg | > 30 mg/kg | > 30 mg/kg | inactive | inactive | inactive | inactive |  |  | 
COC[C@@H](NC(C)=O)C(=O)NCc1ccc(Cl)cc1 | 5 mg/kg | 28 mg/kg | 1 mg/kg | > 200 mg/kg | inactive | inactive | inactive | inactive | 5.6 | >200 | 2 s
COC[C@@H](NC(C)=O)C(=O)NCc1ccc(Br)cc1 | 8.7 mg/kg | 30 mg/kg | 4.9 mg/kg | 300 mg/kg | inactive | inactive | inactive | inactive | 3.5 | 61 | 
